Assay outcomes as filed in PubChem.
The list is not random: actives were taken first. Their share in the collection is about 2.2%.
AI-2 QS mod: modulators of Vibrio harveyi AI-2 quorum sensing system. activity change, % at 7.5 µM. Vibrio harveyi JMH597 AI-2 luminescence/OD600 ratio, 9 h; stronger effect = lower value; strain lacks LuxN and CqsS sensors; 0 = neutral-control median. 300,000 compounds, 0.4% hits. AID 2094; in the data active means activity change below about -75%, passing the limit was not always enough; inconclusive means no clear call, values can overlap the other calls;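 further: luminescence divided by OD600 gain over 9 h not by final OD600 alone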
T cruzi repl: T. cruzi replication inhibition | T. cruzi beta-gal in NIH3T3, luminescence, 90 h | inhibition, % (concentration not given with the values) | 300,000 compounds, 1.4% hits;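 active means mean inhibition across valid replicates above about 55%, limit read from the data; inconclusive means mean below that limit but half or more replicates reach it; inactive means mean below it, under half of replicates reach it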;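 further: signal also drops with host cell toxicity which is not excluded here; higher percent means less beta-gal luminescence so fewer parasites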
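assay system = mouse NIH/3T3 fibroblasts infected with β-gal-expressing T. cruzi Tulahuen C4 | input = 5,000 NIH/3T3 host cells per well | buffer or medium = DMEM plus 2% FBS | timing = 3 h host attachment, then at least 90 h co-culture | measured by = GalScreen luminescence, 60 min | evaluation = luminescence reflecting intracellular parasite burden, expressed as percent inhibition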
Efflux pump inh: blocks antifungal efflux pumps in multiplex yeast assay. 330,000 compounds, 0.44% hits. S. cerevisiae Candida pump triplex, Nile Red efflux. inhibition, % at 10 µM. AID 485275;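 active means plate passing quality check with inhibition over a set limit, or well fluorescence over plate mean plus 4 SD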;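 further: Nile Red retained in pooled yeast measured as flow cytometry median fluorescence; higher means more Nile Red kept so more efflux inhibition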
PolyA inhibitor: yeast polyadenylation inhibition | S. cerevisiae SKY197-pL101 polyadenylation reporter, beta-gal luminescence; efflux-impaired pdr1/pdr3 knockout yeast; score 100 = 6 SD above DMSO | activity score, % at 12 µM | 300,000 compounds, 0.02% hits | AID 1875;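 active means lowest replicate activity score at least 50, where 100 means six control SD above control mean; inconclusive means lowest score under 50 but half or more replicates reach 50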;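 further: yeast exposed to compound for 9 h at 30 °C; higher score means more reporter readthrough which indicates perturbed polyadenylation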
HDAC3 inh: blocks human histone deacetylase 3 | recombinant HDAC3, fluorogenic peptide/trypsin coupled, fluorescence | AID 2718 | inhibition, % at 8.3 µM | O15379 | 320,000 compounds, 0.15% hits; in the data active means inhibition above about 26%, passing the limit was not always enough; inconclusive means no clear call, values can overlap the other calls
Target sequence (O15379 whole entry, looked up): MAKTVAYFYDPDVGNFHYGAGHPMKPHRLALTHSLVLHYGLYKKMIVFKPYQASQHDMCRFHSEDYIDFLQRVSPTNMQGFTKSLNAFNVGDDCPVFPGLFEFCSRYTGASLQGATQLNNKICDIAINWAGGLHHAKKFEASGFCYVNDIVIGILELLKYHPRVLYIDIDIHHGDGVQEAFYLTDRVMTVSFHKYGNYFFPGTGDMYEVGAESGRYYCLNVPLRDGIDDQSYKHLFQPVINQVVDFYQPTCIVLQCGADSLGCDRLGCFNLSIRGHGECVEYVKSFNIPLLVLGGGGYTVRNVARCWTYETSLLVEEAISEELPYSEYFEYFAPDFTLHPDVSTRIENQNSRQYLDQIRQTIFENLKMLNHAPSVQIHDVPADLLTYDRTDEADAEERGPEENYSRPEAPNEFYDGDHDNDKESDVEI
JMH597 growth rt: retest: inhibitors of Vibrio harveyi JMH597 growth; growth inhibition, % at 7.5 µM; OD600 absorbance, 9 h; lacks LuxN and CqsS sensors; 750 compounds, 1% hits; shares compounds with AI-2 QS mod;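 active means every replicate shows growth inhibition above 50%; inconclusive means at least half, but not all, replicates pass that cutoff; inactive means fewer than half of replicates pass it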
BB721 const-QS lum: retest counter-screen: luminescence loss in constitutive-on quorum sensing strain BB721; shares compounds with AI-2 QS mod; Vibrio harveyi BB721 luminescence, 9 h; inhibition, % at 7.5 µM; 750 compounds, 95% hits; AID 2727;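 active means inhibition above about 80% in every replicate, not just on average, limit read from the data; inconclusive means at least half of replicates past the limit, but not all; inactive means fewer than half of replicates past the limit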
BB721 growth rt: retest: inhibitors of Vibrio harveyi BB721 growth | shares compounds with AI-2 QS mod | OD600 absorbance, 9 h | growth inhibition, % at 7.5 µM | 750 compounds, 3% hits;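 active means every replicate shows growth inhibition above 50%; inconclusive means at least half but not all replicates above 50% inhibition; inactive means under half of replicates above 50% inhibition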
AI-2 QS JMH597: Vibrio harveyi AI-2 signaling luminescence modulation – JMH597 strain, confirmation | shares compounds with AI-2 QS mod | 750 compounds, 97% hits | inhibition, % at 7.5 µM | Vibrio harveyi JMH597 AI-2 quorum sensing luminescence, 9 h; luxN and CqsS knockout, AI-2 only;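 active means every replicate shows more than 75% inhibition of signal versus neutral control wells; inconclusive means half to three quarters of replicates exceed 75% inhibition; inactive means fewer than half of replicates exceed 75% inhibition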
A number is an active result; i = inactive; ? = inconclusive; nt = no result shown.

SMILES | AI-2 QS mod | T cruzi repl | Efflux pump inh | PolyA inhibitor | HDAC3 inh | JMH597 growth rt | BB721 const-QS lum | BB721 growth rt | AI-2 QS JMH597
COc1ccc(S(=O)(=O)N2CCC(C(=O)NCCC(=O)NCc3ccccc3OC)CC2)cc1 | i | i | i | i | i | nt | nt | nt | nt
CCOC(=O)C1=C(Cc2ccc(F)cc2)C(=O)c2ccccc2C1=O | i | i | i | i | i | nt | nt | nt | nt
CCC(=O)N/N=C(\C)CC(=O)Nc1ccc2c(c1)OCCO2 | i | i | i | i | i | nt | nt | nt | nt
Oc1ccc(-n2nnnc2SCc2ccccc2Br)cc1 | ? | i | i | i | i | i | 81 | i | 87
COC(=O)c1cncc(C)c1 | i | i | i | i | i | nt | nt | nt | nt
O=C(/C=C/c1cccc(Cl)c1)NCc1ccccc1 | -89 | i | i | i | i | i | 96 | i | 97
CCc1ccc(OCC(=O)Nc2ccc(S(=O)(=O)Nc3ccccn3)cc2)cc1 | -85 | i | i | i | i | i | 89 | i | 96
N#Cc1nc(-c2ccc(F)cc2)oc1NCc1cccc2c1OCO2 | ? | i | i | ? | i | i | 89 | i | 93
Cc1ccc(-c2nc(C#N)c(NCc3cccc4c3OCO4)o2)cc1 | i | i | i | i | i | nt | nt | nt | nt
COc1ccc(OCC(=O)Nc2ccc(C(=O)Nc3ccccc3C(=O)O)cc2)cc1 | i | i | i | i | i | nt | nt | nt | nt
Cc1ccccc1NC1=C/C(=N\S(=O)(=O)c2ccc(C(=O)O)cc2)c2ccccc2C1=O | i | i | i | i | i | nt | nt | nt | nt
COc1ccc(CNc2ccc(C(=O)O)cc2)cc1 | -95 | i | i | i | i | i | 99 | i | 99
COc1ccc(N2CCc3c(C)nc4c(OC)cccc4c32)cc1 | i | i | i | i | i | nt | nt | nt | nt
COCCNC(=O)C(=O)NCC1OCCCN1S(=O)(=O)c1cccs1 (configuration not stated) | i | i | i | i | i | nt | nt | nt | nt
O=C(CN1C(=O)c2ccccc2C1=O)Nc1cccc(Cl)c1 | -93 | i | i | i | i | i | 99 | i | 99
C[C@H]1CN([C@@H](C)CO)C(=O)Cc2cc(NS(=O)(=O)c3cn(C)cn3)ccc2O[C@@H]1CN(C)C(=O)Nc1ccc(F)cc1 | nt | nt | i | nt | i | nt | nt | nt | nt
CC(C)=C1C2CCC1C1C(=O)N(c3nc(-c4ccc(F)cc4)c(C)s3)C(=O)C21 (configuration not stated) | i | i | i | i | i | nt | nt | nt | nt
CCOc1ccc(Nc2ccc(N3C(=O)CCC3=O)cc2[N+](=O)[O-])cc1 | i | ? | i | i | i | nt | nt | nt | nt
Oc1ccc(Cl)cc1CNc1cnc2ccccc2c1 | -97 | i | i | i | i | i | 99 | i | 100
COc1ccc(OC)c(S(=O)(=O)N/N=C\c2cn(CC(N)=O)c3ccccc23)c1 | i | i | i | i | nt | nt | nt | nt | nt
Cc1ncoc1C(=O)Nc1ccc(Oc2ccccc2)cc1 | -96 | i | i | i | i | i | 99 | i | 99
Cc1nc(C)c(C(=O)Nc2ccc(Oc3ccccc3)cc2)o1 | -83 | i | i | i | i | i | 91 | i | 94
Cc1cccc2sc(NC(=O)CN3C(=O)c4ccccc4C3=O)nc12 | -84 | i | i | i | i | i | 94 | i | 97
COC(=O)N/N=C/c1ccc(Oc2ccccc2)cc1 | -85 | i | i | i | i | i | 95 | i | 95
c1ccc(OCc2nnc(-c3ccccc3)o2)cc1 | -88 | i | i | i | i | i | 97 | i | 97
SMILES | AI-2 QS mod | T cruzi repl | Efflux pump inh | PolyA inhibitor | HDAC3 inh | JMH597 growth rt | BB721 const-QS lum | BB721 growth rt | AI-2 QS JMH597
COc1ccc(-c2nc(CN(CC3CCC(=O)N3)C(C)C)c(C)o2)c(C)c1C (configuration not stated) | i | i | i | i | i | nt | nt | nt | nt
c1csc(C(c2nnnn2C2CCCCC2)N2CCCC3(CCCCC3)C2)c1 (configuration not stated) | i | i | i | i | i | nt | nt | nt | nt
Cc1cc(NS(=O)(=O)c2ccc(C(C)C)cc2)no1 | -86 | i | i | i | i | i | 87 | i | 100
Cc1ccc(-c2nnc(SCC(=O)N(CC(C)C)c3c(N)n(Cc4ccccc4)c(=O)[nH]c3=O)n2N)cc1 | i | i | i | i | i | nt | nt | nt | nt
O=C(Cn1cnc2ccccc2c1=O)Nc1ccc(S(=O)(=O)N2CCCC2)cc1 | -97 | i | i | i | i | i | 100 | i | 100
CCN(CC)S(=O)(=O)c1ccc(OC)c(NC(=O)c2ccc(-n3cncn3)c([N+](=O)[O-])c2)c1 | i | i | i | i | i | nt | nt | nt | nt
O=C(CSc1ncc(-c2ccccc2)[nH]1)Nc1ccccc1 | -82 | i | i | i | i | i | 93 | i | 94
O=C(CN1C(=O)c2ccccc2C1=O)Nc1cccc(S(=O)(=O)Nc2ccccc2Cl)c1 | -83 | i | i | i | i | i | 90 | i | 93
c1ccc2c(CSc3nnc(-c4ccncc4)o3)cccc2c1 | -83 | i | i | i | i | i | 94 | i | 96
CCOc1ccc(C(=O)Nc2ccc3[nH]ncc3c2)cc1 | i | i | i | i | i | nt | nt | nt | nt
O=C(COc1ccccc1)NNC(=O)c1cc2ccccc2o1 | i | i | i | i | i | nt | nt | nt | nt
CCN(c1ccc(NC(=O)CN2C(=O)NC3(CCOc4ccccc43)C2=O)cc1)C(C)C (configuration not stated) | -82 | i | i | i | i | i | ? | i | 90
COc1ccc(C(=O)Cn2nnc(-c3ccccc3NC(=O)C3CC3)n2)cc1 | i | i | i | i | i | nt | nt | nt | nt
N#Cc1nc(-c2cccs2)oc1NCc1ccc2c(c1)OCO2 | -85 | nt | i | i | i | i | 94 | i | 96
O=S(=O)(c1cccs1)N1CCN(CC(O)COc2cccc(Br)c2)CC1 (configuration not stated) | -82 | i | i | i | i | i | 88 | i | 93
CC(C)C(NC(=O)c1ccc(C(C)(C)C)cc1)C(=O)N1CCC(C(N)=O)CC1 (configuration not stated) | nt | nt | i | nt | i | nt | nt | nt | nt
CCCSc1cc(NCCOC(=O)CCC)c([N+](=O)[O-])c2nonc12 | i | i | i | i | i | nt | nt | nt | nt
O=C(Nc1cccc(Cl)c1)OCc1cnc(Cl)s1 | ? | i | i | i | i | i | 92 | i | 92
COc1ccc(CNC(=O)Nc2ccc(C)cc2)cc1 | -79 | i | i | i | i | i | 88 | i | 92
COc1ccccc1P(=O)(Cc1ccccc1)c1ccccc1 (configuration not stated) | i | i | i | i | i | nt | nt | nt | nt
COc1ccc(CNC(=O)Nc2cc(C)cc(C)c2)cc1 | ? | i | i | i | i | i | 96 | i | 97
O=C(c1csc2c1CCCC2)N1CCN(c2ncccn2)CC1 | i | i | i | i | i | nt | nt | nt | nt
O=C(Nc1ccc(Oc2ccccc2)cc1)C1CCN(c2ncccn2)CC1 | i | i | i | i | i | nt | nt | nt | nt
CCOC(=O)Nc1ccc(Oc2ccccc2)cc1 | -95 | i | i | i | i | i | 99 | i | 99
